FLuc stim CS: affects firefly luciferase, flagging false hits in luciferase stimulation screens; P08659; ATPlite luciferase biochemical, luminescence, 10 min; 0 = ATP-free wells, 1 = DMSO control; activation factor at 10 µM; 200,000 tested, under 10 active;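 active = luciferase activation factor, scaled between plate controls, of at least 2 with compound at 10 µM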
Target sequence (P08659 whole entry, looked up): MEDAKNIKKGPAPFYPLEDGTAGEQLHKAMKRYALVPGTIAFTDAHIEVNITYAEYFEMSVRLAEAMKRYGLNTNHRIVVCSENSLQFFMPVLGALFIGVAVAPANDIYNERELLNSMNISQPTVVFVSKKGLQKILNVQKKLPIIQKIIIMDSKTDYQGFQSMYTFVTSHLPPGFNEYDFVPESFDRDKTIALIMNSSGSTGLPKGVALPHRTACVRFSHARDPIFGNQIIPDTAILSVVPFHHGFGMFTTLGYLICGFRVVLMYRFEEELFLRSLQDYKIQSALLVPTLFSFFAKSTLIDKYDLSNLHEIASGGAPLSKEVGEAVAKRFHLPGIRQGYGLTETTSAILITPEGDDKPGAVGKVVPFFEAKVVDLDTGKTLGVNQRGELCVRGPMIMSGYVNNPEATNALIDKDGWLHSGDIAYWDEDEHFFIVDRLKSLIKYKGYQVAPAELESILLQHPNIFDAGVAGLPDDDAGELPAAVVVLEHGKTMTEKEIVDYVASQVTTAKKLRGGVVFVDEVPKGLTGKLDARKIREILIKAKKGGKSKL
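Assay system: Luciferase/luciferin detection reagent, cell-free biochemical luciferase assay / Also added: ATP substrate / Schedule: 10 min at ambient temperature / Measured by: luminescence measurement of luciferase light output / Benchmarks: low control with PBS replacing ATP, high control enzyme plus ATP without compound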
STAT1 blocker: STAT1 signaling inhibition; inhibition, % at 5.5 µM; AID 920; NIH 3T3 STAT1-luciferase reporter, IFN-gamma, luminescence; 0.35% of 200,000 active;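 active = inhibition above a set limit, the mean inhibition across all tested compounds plus 3 SD, cut at about 34% in these data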;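 also: 0% = IFN-gamma with DMSO and 100% = IFN-gamma with 300 µM nifuroxazide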
STAT3 blocker: STAT3 signaling inhibition; U3A cells, IL-6 STAT3-luciferase reporter, luminescence; host cell line lacks STAT1; inhibition, % at 5.5 µM; AID 862; 0.89% of 190,000 active;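 active = inhibition above the mean inhibition across all screened compounds plus 3 SD, cut at about 44% in these data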;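 also: 0% = DMSO only wells and 100% = 100 µM nifuroxazide control wells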
STAT3 act: activators of IL-6 induced STAT3 signaling | U3A cells, IL-6 STAT3-luciferase reporter, luminescence; 100% = signal with IL-6 EC80 alone | 0.91% of 190,000 active | activation (% of control), % at 5.6 µM;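 active = activation above the screen-wide mean of compound activation plus 3 SD, cut at about 130% in these data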;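 also: 0% = background luminescence of wells with medium and substrate only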
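Test system: human U3A cells carrying STAT3-luciferase construct; control set: IL-6-only wells as 100% reference; timing: compound pre-incubation 1 h before IL-6, then 6 h stimulation at 37 °C; also added: IL-6 stimulus at 33 ng/mL final; evaluation: % activation versus median of IL-6-stimulated wells; detection: reporter luminescence signal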
STAT1 activator: increases IFN-gamma driven STAT1 reporter signal. NIH 3T3 STAT1-luciferase reporter, luminescence; 100% = IFN-gamma alone, no compound. activation (% of control), % at 5.5 µM. 2.6% of 200,000 active;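 active = activation above the screen-wide mean activation plus 3 SD, cut at about 130% in these data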;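 also: raw ratio to IFN-gamma control signal so 100% means no change and 0% no light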
FLuc inhib CS: counter-screen for luciferase assay inhibitors: firefly luciferase inhibition; AID 1006; ATPLite firefly luciferase biochemical luminescence, 10 min; inhibition, % at 10 µM; 1.5% of 200,000 active; P08659;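 active = inhibition above about 50% when tested at 10 µM, limit read from the data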
STAT1 activ conf: STAT1 activation, confirmation assay; 97% of 1,200 active; shares compounds with STAT1 activator; NIH 3T3 STAT1-luciferase reporter, IFN-gamma potentiation, luminescence; 100% = IFN-gamma EC80 alone, no compound; activation (% of control), % at 5.7 µM;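 active = activation above a set limit carried over from the earlier primary STAT1 screen, cut at about 140% in these data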;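 also: simple ratio to median IFN-gamma plus DMSO wells so 0% means no light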
NFkB act STAT1ct: activates NF-kappaB, counter-screen to STAT1 activators | shares compounds with STAT1 activator | HEK293T NF-kB luciferase reporter, TNF-alpha stimulated, luminescence; 100% = TNF-alpha with vehicle only | activation (% of control), % at 5.7 µM | 43% of 1,200 active | AID 1306;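 active = activation above the mean of solvent-only control wells plus 3 SD, set per campaign, cut at about 130% in these data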;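 also: TNF-alpha given at a submaximal dose yielding about 80% of full reporter signal; values are well signal over median control so 100% means no change and 0% no light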
STAT3 act STAT1c: human STAT3 activation in STAT1 activator counter-screen | AID 1316 | 46% of 1,200 active | U3A cells STAT3-luciferase reporter, IL-6, luminescence; cells lack STAT1; 100 = IL-6 alone, no compound effect | activation (% of control), % at 5.7 µM | shares compounds with STAT1 activator;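 active = activation above the solvent-only control well mean plus 3 SD, set per plate batch, cut at about 110% in these data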;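 also: 0% = no luminescence and 100% = median IL-6 plus DMSO wells; higher means more STAT3 reporter activation so hits are non-selective activators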
* = called active by the depositor; nt = not tested or not shown. Sampled rows, rich in hits. Any-hit rate of the full collection: about 4.9%.

SMILES | FLuc stim CS | STAT1 blocker | STAT3 blocker | STAT3 act | STAT1 activator | FLuc inhib CS | STAT1 activ conf | NFkB act STAT1ct | STAT3 act STAT1c
C/C(=N\NC(=O)c1ccco1)c1ccc(NC(=O)c2cccs2)cc1 | 1 | -60.8 | 0.7 | 97.3 | 154.2* | 3.4 | 111.0 | 119.4 | 97.8
COc1cccc(NC(=O)/C=C/c2ccccc2[N+](=O)[O-])c1 | 0.8 | -60.5 | -14.3 | 109.7 | 153.8* | 22.8 | 177.5* | 136.6* | 117.5*
N#Cc1cccc(NCC(=O)Nc2ccc3c(c2)OCCO3)c1 | 0.3 | -72.7 | 28.1 | 81.6 | 167.3* | 65.2* | 180.3* | 124.9 | 115.1*
COc1ccc2nc(NC(=O)c3ccc(-n4nc(C)cc4C)cc3)sc2c1 | 1 | -12.5 | 13.0 | 94.1 | 111.4 | -2.2 | nt | nt | nt
O=C(Cc1ccc(Cl)cc1Cl)NCC1(N2CCOCC2)CCCCC1 | 1 | 3.1 | 1.6 | 100.3 | 97.0 | -2.1 | nt | nt | nt
O=C(COC(=O)C1CCCCC1)Nc1cc([N+](=O)[O-])ccc1F | 1 | -0.3 | 1.1 | 105.0 | 99.0 | -2.7 | nt | nt | nt
Nc1c(C(=O)C2CC2)sc2nc3c(cc12)CCC3 | 0.8 | -69.5 | 11.5 | 96.0 | 162.1* | 19.3 | 189.3* | 134.9* | 108.3
CCOC(=O)c1ccc(Nc2cnc3ccccc3n2)cc1 | 1 | -79.4 | 7.1 | 99.9 | 171.0* | 0.6 | 194.2* | 139.2* | 113.6*
CC(C)c1ccc(N=C2NN=C(c3cccs3)CS2)cc1 | 0.5 | -58.6 | -1.6 | 102.6 | 153.2* | 50.1* | 194.7* | 126.4 | 111.1*
OCc1cn(-c2ccccc2)nc1-c1cc2ccccc2o1 | 0.7 | -72.8 | 10.4 | 94.6 | 167.3* | 28.7 | 212.8* | 138.6* | 106.8
C/C(=N\NC(N)=O)c1ccc(-n2ccnc2)cc1 | 1.1 | 3.0 | 2.8 | 102.7 | 97.1 | -6.8 | nt | nt | nt
CCN(CC)CCOC(=O)c1ccc(NC(=O)c2cn(-c3ccccc3)nc2-c2cccs2)cc1 | 0.8 | -61.1 | 10.2 | 92.6 | 155.0* | 17.2 | 125.2 | 119.6 | 95.0
Cc1oc(-c2ccc(-c3ccccc3)cc2)nc1CN(C)C1CCOC1 (stereo not given) | 0.7 | -75.2 | -3.7 | 107.8 | 165.3* | 25.5 | 191.6* | 144.0* | 116.7*
COCCNC(=S)N(C)C1(c2ccccc2Cl)CCCCC1=O (stereo not given) | 1.1 | -7.6 | 5.9 | 99.0 | 103.8 | -11.4 | nt | nt | nt
COc1ccc(-c2cc(N3C(=O)Nc4ccccc4N3O)n[nH]2)cc1 | 0.7 | -1.3 | 0.4 | 99.1 | 101.2 | 33.2 | nt | nt | nt
Cn1cc(NC(=O)OCc2ccc(Cl)cc2)c(C(F)(F)F)n1 | 1 | -88.0 | -11.4 | 114.2 | 178.2* | -3.7 | 165.4* | 124.6 | 110.4
O=C(CNC(=O)c1ccccc1Br)N/N=C/c1ccc(O)cc1 | 0.9 | -3.2 | 1.3 | 104.8 | 101.6 | 6.3 | nt | nt | nt
CC1SC(c2ccc(F)cc2)NC1=O (stereo not given) | 1.1 | 3.6 | 6.7 | 96.2 | 97.2 | -7.5 | nt | nt | nt
Cc1csc(NC(=O)CCNC(=O)c2ccc([N+](=O)[O-])cc2)n1 | 1 | -1.6 | -8.7 | 106.0 | 101.5 | -1.7 | nt | nt | nt
COCCCNCCCCSc1ccc(Cl)cc1 | 1 | 3.0 | 5.5 | 97.6 | 97.3 | -2.4 | nt | nt | nt
Cc1ccc(NC(=O)c2ccccn2)c(Br)c1 | 0.5 | -60.6 | 13.9 | 92.4 | 152.1* | 48.8 | 199.6* | 125.9 | 110.3
Cc1ccc(/C(N)=N/OC(=O)c2ccc3c(c2)OCO3)cc1 | 0.2 | -63.2 | -9.2 | 105.4 | 156.2* | 77.9* | 185.9* | 136.3* | 105.5
N#Cc1ccsc1NC(=O)COC(=O)c1ccc(NC(N)=O)cc1 | 0.9 | -73.4 | -16.1 | 121.3 | 165.7* | 5.7 | 198.9* | 137.4* | 141.0*
Cn1ccsc1=NC(=O)c1ccccc1F | 1 | -11.0 | 10.1 | 91.8 | 110.4 | -3.0 | nt | nt | nt
Cn1cccc1C(=O)OCC(=O)Nc1ccc2c(c1)OCO2 | 0.9 | -28.8 | -12.4 | 113.7 | 124.5 | 12.6 | nt | nt | nt
SMILES | FLuc stim CS | STAT1 blocker | STAT3 blocker | STAT3 act | STAT1 activator | FLuc inhib CS | STAT1 activ conf | NFkB act STAT1ct | STAT3 act STAT1c
CCCn1c(/N=C/c2c[nH]c3ccccc23)nc2ccccc21 | 0.7 | -4.4 | 10.7 | 94.5 | 104.0 | 28.7 | nt | nt | nt
Cc1cc(/C=C2/C(=O)N(C)C(=S)N2C)ccc1N1CCCC1 | 0.8 | -81.3 | -24.4 | 131.9 | 175.3* | 15.7 | 168.5* | 134.6* | 146.1*
CCC(C)C(=O)Nc1cccc(SC)c1 (stereo not given) | 1.1 | -19.4 | -2.8 | 112.8 | 116.0 | -5.1 | nt | nt | nt
O=Cc1cc2ccccc2nc1SCc1ccc(Cl)c(Cl)c1 | 1 | 0.7 | -17.0 | 119.6 | 99.3 | -1.6 | nt | nt | nt
Cc1nc2ccc3nc(NC(=O)c4ccco4)sc3c2s1 | nt | -69.8 | 16.7 | 90.2 | 163.8* | nt | 169.6* | 126.5 | 109.0
Clc1ccc(-c2cnn3c(-c4ccncc4)ccnc23)cc1 | 0.3 | -61.6 | 8.1 | 96.5 | 156.9* | 67.9* | 236.7* | 131.7 | 109.0
COc1ccc(NC(=O)CN2C(=O)N(C)Cc3ccccc32)c(C)c1 | 1.1 | -6.9 | 11.5 | 98.9 | 104.6 | -7.2 | nt | nt | nt
Cc1cccc2cc3c(N)c(C(=O)N4CCOCC4)sc3nc12 | 0.9 | -62.5 | 3.0 | 105.2 | 157.0* | 12.2 | 159.9* | 112.9 | 124.5*
NC(N)=NC1=NC(=O)/C(=C/c2ccccc2-n2cccn2)S1 | 1.1 | 0.2 | -6.9 | 107.0 | 99.6 | -6.0 | nt | nt | nt
CC(C)(C)c1cc(N)on1 | 1 | 5.3 | -6.4 | 103.9 | 95.2 | -1.4 | nt | nt | nt
CCOC(=O)N/C(N)=N/c1nc2ccccc2s1 | 0.6 | -72.5 | 19.6 | 85.2 | 166.4* | 40.0 | 210.3* | 124.6 | 98.6
O=C(NC1=NCCS1)c1csc2ccccc12 | 0.4 | -55.3 | 3.2 | 102.8 | 152.4* | 55.0* | 199.5* | 125.6 | 118.2*
COCCCN=Cc1c(C)[nH]n(-c2ccc(Br)c(C)c2)c1=O | 0.8 | -73.6 | 28.6 | 78.4 | 165.1* | 21.0 | 249.5* | 121.5 | 80.3
CC(OC(=O)c1ccc2c(=O)n3c(nc2c1)CCCCC3)C(N)=O (stereo not given) | 1.1 | -6.8 | 11.3 | 94.8 | 105.0 | -5.4 | nt | nt | nt
CC(=O)c1cc(Cl)ccc1OC(=O)c1ccco1 | 1.1 | -0.5 | -0.3 | 105.6 | 100.4 | -8.2 | nt | nt | nt

Bioassay records deposited in PubChem BioAssay by several laboratories.
